MT1-MMP act inh: MT1-MMP (human) activation inhibition; GFP/RFP ratio change, % at 20 µM; hit rate 0.061% among 360,000; HT1080 RFP-PRO-GFP cells, GFP/RFP ratio fluorescence, overnight; percent of plate control window, DMSO zero; P50281; AID 651647;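 active = GFP/RFP ratio change of at least 30% with cell ATP level not reduced by more than half and red fluorescence within 50% of control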
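Read-out: GFP/RFP fluorescence ratio; Test system: RFP-PRO-GFP reporter HT1080 cells; Compound dosing: single-point 20 µM compound, 1% DMSO; Times: overnight compound exposure at 37 °C.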
SKN-1 inh: C. elegans SKN-1 inhibition | AID 624304 | inhibition, % at 21.8 µM | C. elegans VP596 Pgst-4::GFP/RFP ratio, acrylamide-induced, 24 h | hit rate 0.49% among 360,000;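 active = interference check ratio from 0.5 to 1.5 plus GFP to RFP signal ratio inhibition reaching or exceeding a fixed threshold, cut at about 30% in these data, passing the limit was not always enough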
Rpn11 block: inhibitors of human proteasome Rpn11; human 26S proteasome, Ub4-pepOG fluorescence polarization; 20S core pre-blocked with epoxomicin; inhibition, % at 20 µM; hit rate 0.59% among 360,000;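 active = inhibition at 20 µM, scaled to each plate's controls, above about 33%, limit read from the data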
SUMO1-SIM PPI: SUMO1-SIM interaction modulation | P63165 | inhibition, % at 20 µM | hit rate 0.33% among 360,000 | SUMO1 binding to a labelled peptide, TR-FRET, 1 h; in the data active = inhibition above about 37%
Target sequence (P63165 whole entry, looked up): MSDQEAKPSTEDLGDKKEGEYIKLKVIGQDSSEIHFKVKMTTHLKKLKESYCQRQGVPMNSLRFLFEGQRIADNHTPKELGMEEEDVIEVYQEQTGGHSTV
CSN inh: CSN deneddylation inhibition; Q92905; Purified CSN, SCF-Nedd8-OG deneddylation, fluorescence polarization; inhibition, % at 12.5 µM; hit rate 0.38% among 360,000;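 active = pattern-corrected inhibition above about 35%, with an unprinted fluorescence ratio check between 0.5 and 1.5, limit read from the data, passing the limit was not always enough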;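 note: 0% = enzyme with substrate and 100% = substrate without enzyme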
Target sequence (Q92905 whole entry, looked up, one chain of several): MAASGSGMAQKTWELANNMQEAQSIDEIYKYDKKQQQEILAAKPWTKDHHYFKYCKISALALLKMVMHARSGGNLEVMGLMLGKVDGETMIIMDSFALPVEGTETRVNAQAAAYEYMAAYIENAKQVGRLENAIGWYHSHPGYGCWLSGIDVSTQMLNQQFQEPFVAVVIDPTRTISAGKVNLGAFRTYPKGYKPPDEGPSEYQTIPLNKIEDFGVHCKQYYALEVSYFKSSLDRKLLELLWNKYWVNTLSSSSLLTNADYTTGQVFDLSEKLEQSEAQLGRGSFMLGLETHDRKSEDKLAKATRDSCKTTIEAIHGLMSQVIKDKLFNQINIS
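Assay system: Purified human Csn5 enzyme expressed in HEK293T cells | Amount: Enzyme 0.24 nM | Measured by: Fluorescence polarization readout | Medium: Tris/NaCl/DTT buffer, pH 7.5 | Compound dosing: One concentration, 12.5 µM, 0.25% DMSO | Times: 90 min incubation of compound, enzyme and substrate at room temperature | Control set: no-enzyme wells high, enzyme-with-substrate wells low | Read-out: % inhibition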
DNMT1 block: blocks human DNA methyltransferase DNMT1 | inhibition (reported as % activation of signal), % at 10 µM | hit rate 0.83% among 360,000 | P26358 | DNMT1 molecular beacon, Hinp1I cleavage, fluorescence; in the data active = inhibition above about 50%
Numbers without * were called inactive; nt = not tested or not shown. The list is not random: actives were taken first. Their share in the collection is about 2.3%.

SMILES	MT1-MMP act inh	SKN-1 inh	Rpn11 block	SUMO1-SIM PPI	CSN inh	DNMT1 block
COCCn1c(SCC(=O)c2ccc3c(c2)OCCO3)nnc1C(C)C	0	-9	-1	-4	84*	0
CCOC(=O)c1c(N)sc2c1CCSC2	-13	37*	13	-2	12	-14
CCc1ccc(S(=O)(=O)/N=C2/C=C(Sc3ncn[nH]3)C(=O)c3ccccc32)cc1	-66	7	16	94*	20	73*
O=C(CCC(=O)OCC(=O)c1cccc([N+](=O)[O-])c1)Nc1cccc(Cl)c1Cl	1	33	0	-15	2	1
CCN1/C(=C/c2ccc3ccccc3[n+]2CCCS(=O)(=O)[O-])C=Cc2cc(C)ccc21	58	39*	14	-20	9	-5
COc1ccc(NC(=O)Nc2ccc(N3CCOCC3)c3nonc23)c(OC)c1	24	44*	29	-4	19	-5
Cc1cc(C)c(S(=O)(=O)/N=C2\C=C(Nc3ccc(C(=O)O)cc3)C(=O)c3ccccc32)c(C)c1	16	-11	2	58*	16	36
Cc1sc2nc(CSCC(=O)N(CCC#N)c3ccccc3)[nH]c(=O)c2c1C	-12	-8	42*	-3	8	-2
CC1(C(=O)Nc2ccc(Cl)c(Cl)c2)CCN1C(=O)CCC1CCCC1 (stereo unspecified)	9	14	1	7	0	5
Cc1cc(N(C)C)ccc1[N+](=O)[O-]	0	14	-3	-15	4	1
Cc1cc2ccccc2n1CCNC(=O)C(C)(C)C	26	44	-10	-21	-5	-6
CCC(C)N1C(=O)/C(=C/c2c(NCCCOC(C)C)nc3c(C)cccn3c2=O)SC1=S (stereo unspecified)	-21	71	7	-38	-78	6
CC(C)C[C@H]1CNC(=O)C(=O)N1C[C@@H]1CCCN1C[C@H](Cc1ccc(O)cc1)N1C[C@H](Cc2ccccc2)N(CC2CCCCC2)C(=O)C1=O	-3	5	nt	12	-3	nt
COc1ccc(OC)c(-c2csc(NC(=O)Cn3[nH]c(=O)c4ccccc4c3=O)n2)c1	-9	5	13	64*	15	-6
COc1cc(/C=N/N2C(=O)CSC2=S)ccc1O	30	15	49*	-16	19	-4
COc1ccc(CNC(=O)Nc2nnc([C@@H]3C[C@H](O)[C@@H](CO)O3)s2)cc1	2	11	2	-2	3	1
Cc1cc(NC(=O)/C(C#N)=C/c2ccc(-c3ccc(SC(F)F)cc3)o2)n(-c2ccccc2)n1	-98	14	nt	1	64*	13
O=C(COC(=O)CCC1CCCC1)Nc1ccc(Cl)cn1	0	41*	-4	3	1	0
Brc1ccsc1-c1csc(-c2ccncc2)n1	-2	40*	10	-41	-1	-8
C#CCN(C[C@@H]1[C@@H](OC(=O)NCC2CCCCC2)[C@@H](OC(=O)NCC2CCCCC2)Cn2c(=O)n(CCCCCC)c(=O)n21)S(=O)(=O)c1ccc(C)cc1	-7	-7	3	3	-6	3
COc1ccccc1NC(=O)c1ccc(CN2CCOCC2)cc1	4	36*	1	0	0	1
CN(C)C(=O)c1ccc2c(c1)n(C)c(=O)n2C	6	5	-9	5	-4	0
N/C(=N\OC(=O)c1ccc(Cl)c(Cl)c1)c1ccccn1	-2	35*	-4	20	1	-5
COc1ccc(OC)c(CN2C(=O)CCC2(C)c2nnnn2-c2c(C)cccc2C)c1 (stereo unspecified)	1	-4	nt	3	3	nt
CC(=O)c1cn(CC(=O)NCc2ccco2)c2ccccc12	7	-4	4	1	3	1
SMILES	MT1-MMP act inh	SKN-1 inh	Rpn11 block	SUMO1-SIM PPI	CSN inh	DNMT1 block
O=C(Nc1ccc2c(c1)OCO2)c1cc(C2CCCCN2S(=O)(=O)c2cccs2)on1 (stereo unspecified)	-1	26	2	5	0	-4
CC(NS(=O)(=O)c1ccc(OCC(=O)N2CCOCC2)c(Cl)c1)c1ccccc1 (stereo unspecified)	2	38*	0	-1	-1	-3
CCCCN(C=O)c1c(CC)nc2c(OCc3ccc(Cl)cc3)cccn12	-3	16	6	2	-1	0
CC(C)(C)c1ccc(C2=CSC3=NCCN23)cc1	-5	48*	-6	0	-4	-2
COc1ccc(C=NNc2ccc(S(=O)(=O)Nc3ccccc3C(=O)O)cc2[N+](=O)[O-])c(OC)c1	27	7	-10	56*	-9	13
c1ccc(-c2noc(-c3cccc4ccccc34)n2)cc1	-3	37*	3	-1	-7	-4
CCOC(=O)C1(C)CCCN1C(=O)c1cccc2ccccc12 (stereo unspecified)	-5	6	8	-1	1	1
O=C(NN=C1CCCCCC1)c1cc2ccccc2cc1O	1	4	6	-4	-1	1
CCCNC(=O)c1cc2c(c(-c3cccc(-c4ccccc4F)c3)n1)[C@@H](CCO)N(C(=O)CC1CC1)C2	-2	-18	nt	12	0	nt
CC(=O)Nc1ccc2c(c1)OCCO2	5	0	7	1	5	4
Cc1cc(C)cc(Nc2nc3ccccc3c(=O)[nH]2)c1	4	-2	5	-2	-6	2
COc1ccc(S(=O)(=O)Nc2ccc(S(=O)(=O)Nc3ccc(F)cc3)cc2)cc1C	1	36*	-3	2	-3	-9
Cc1cccn2c(=O)c(C=O)c(N3CCCCCC3)nc12	-6	37*	-3	-13	1	-2
Nc1c(-c2ccc(C(F)(F)F)cc2)nc2ncccn12	0	24	nt	-23	2	nt
N/C(=N\OC(=O)Cc1cccs1)c1ccc(Cl)cc1	-6	57*	9	0	4	-6
CC(C)(C)c1ccccc1NC(=O)Nc1nc(C(N)Cc2ccc(F)cc2)cs1 (stereo unspecified)	nt	0	8	-30	-6	-11
S=C(Nc1ccc(Cl)cc1)N1CCOCC1	1	7	4	-3	42*	0
COc1ccc(CN2C(=O)CCC2(C)c2nnnn2Cc2ccccc2)cc1 (stereo unspecified)	2	6	nt	-2	-3	nt
O=C(c1ccco1)N(CCC(c1ccccc1)c1ccco1)Cc1ccco1 (stereo unspecified)	-8	6	24	14	35	100*
O=C(Cc1cccs1)OCC(=O)c1ccco1	6	4	-4	5	25	65*
C=CCN1C(=O)/C(=C/c2ccc(O)c(OC)c2)S/C1=N/c1nccs1	-97	26	nt	-32	83*	-18
COc1ccc(C2NC(=O)NC3=C2CCc2ccccc23)cc1 (stereo unspecified)	-2	7	-1	11	23	79*

Assay outcomes deposited in PubChem BioAssay by Sanford-Burnham Center for Chemical Genomics.
